{"source": "ChEMBL document CHEMBL4732170", "about": "“Discovery of Small-Molecule Antagonists of the PWWP Domain of NSD2” (J Med Chem, 2021)", "target": "T1, Histone-lysine N-methyltransferase NSD2 (Homo sapiens, UniProt O96028)", "T1 sequence (O96028 whole entry)": "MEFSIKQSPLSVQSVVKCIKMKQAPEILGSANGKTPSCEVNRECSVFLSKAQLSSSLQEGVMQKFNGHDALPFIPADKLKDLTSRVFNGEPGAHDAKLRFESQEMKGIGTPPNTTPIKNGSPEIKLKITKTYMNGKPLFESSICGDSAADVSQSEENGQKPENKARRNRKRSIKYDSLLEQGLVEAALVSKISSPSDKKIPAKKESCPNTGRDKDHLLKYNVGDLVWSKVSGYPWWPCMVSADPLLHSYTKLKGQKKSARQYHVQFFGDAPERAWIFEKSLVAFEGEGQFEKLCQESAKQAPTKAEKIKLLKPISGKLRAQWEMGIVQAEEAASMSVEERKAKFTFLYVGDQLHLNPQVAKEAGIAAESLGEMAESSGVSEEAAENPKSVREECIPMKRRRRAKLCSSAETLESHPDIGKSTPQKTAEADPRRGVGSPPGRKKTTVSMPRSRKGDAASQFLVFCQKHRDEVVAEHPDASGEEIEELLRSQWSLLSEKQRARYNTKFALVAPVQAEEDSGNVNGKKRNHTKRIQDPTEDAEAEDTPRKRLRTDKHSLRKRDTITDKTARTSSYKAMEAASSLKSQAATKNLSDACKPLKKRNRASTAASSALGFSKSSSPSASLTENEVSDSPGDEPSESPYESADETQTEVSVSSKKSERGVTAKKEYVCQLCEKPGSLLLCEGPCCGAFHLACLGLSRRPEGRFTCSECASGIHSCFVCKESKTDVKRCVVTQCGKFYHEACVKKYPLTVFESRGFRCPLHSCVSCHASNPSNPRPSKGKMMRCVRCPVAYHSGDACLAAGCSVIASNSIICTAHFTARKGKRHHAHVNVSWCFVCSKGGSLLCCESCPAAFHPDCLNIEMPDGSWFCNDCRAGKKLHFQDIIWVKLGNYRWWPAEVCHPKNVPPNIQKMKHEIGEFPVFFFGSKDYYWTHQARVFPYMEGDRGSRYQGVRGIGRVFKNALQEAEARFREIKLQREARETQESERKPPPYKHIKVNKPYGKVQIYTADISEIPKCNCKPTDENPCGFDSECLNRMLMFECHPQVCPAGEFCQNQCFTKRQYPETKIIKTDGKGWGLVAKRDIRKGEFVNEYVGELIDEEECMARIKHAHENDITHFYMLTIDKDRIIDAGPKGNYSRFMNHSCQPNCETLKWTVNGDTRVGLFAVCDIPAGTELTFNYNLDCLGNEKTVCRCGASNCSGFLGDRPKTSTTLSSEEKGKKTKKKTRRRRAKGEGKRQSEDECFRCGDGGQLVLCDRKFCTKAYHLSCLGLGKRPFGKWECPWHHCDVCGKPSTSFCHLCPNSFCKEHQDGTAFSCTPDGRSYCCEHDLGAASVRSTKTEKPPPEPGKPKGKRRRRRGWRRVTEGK", "experiment": "Binding affinity to NSD2 PWWP1 domain (unknown origin) assessed as dissociation constant by surface plasmon resonance analysis", "in_short": "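SPR in single-cycle kinetics, HBS-EP buffer (20 mM HEPES pH 7.4, 150 mM NaCl, 3 mM EDTA, 0.05% Tween-20) with 5% DMSO. Ten concentrations from 200 μM top, twofold dilutions. Contact time 60 s, dissociation 120 s, flow 75 μL/min; Kd derived.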", "data": [{"smiles": "N#Cc1ccc(C(C(N)=O)N2CCC2c2ccc(Cl)cc2)cc1", "note": "(stereo unspecified)", "values": [{"measurement": "Kd", "value": 41, "unit": "µM"}]}]}
